Assay results pooled from the literature.
Compare with care: the assays were run in different laboratories. pEC50, pIC50, pKd, pKi: −log10 of the molar value.
CTSB: Cathepsin B (CTSB, Homo sapiens, UniProt P07858)
CDK2: Cyclin-dependent kinase 2 (CDK2, Homo sapiens, UniProt P24941)
LGALS4 C-terminal domain: Galectin-4, C-terminal domain (LGALS4, Homo sapiens, UniProt P56470)
CDK2 with cyclin A2: Cyclin-dependent kinase 2, with cyclin A2 (CDK2, Homo sapiens, UniProt P24941)
PIM1: Serine/threonine-protein kinase pim-1 (PIM1, Homo sapiens, UniProt P11309)

`NCCCNc1ncnc2c1ncn2[C@@H]1O[C@H](CN(CC#Cc2cccc(C(N)=O)c2)CC[C@H](N)C(=O)O)[C@@H](O)[C@H]1O` gave a pIC50 of 6.82 (Nicotinamide N-methyltransferase (NNMT, Homo sapiens, UniProt P40261); enzyme activity; inhibitor; fluorescence).
`CCOC(=O)/C=C/C(=O)[C@H](CC(C)C)NC(=O)[C@H](Cc1ccccc1)NC(=O)[C@H](Cc1ccccc1)N=[N+]=[N-]` (mixture of isomers) has a pIC50 of 6.49 (CTSB; enzyme activity; inhibitor).
`O=C(O)Cc1csc(NC(=O)c2cc3ccccc3[nH]2)n1` gave a pIC50 of 5.77 (CDK2; enzyme activity; inhibitor; ELISA).
For `CC(=O)NC1C(OC2C(O)C(CO)OC(OC3C(CO)OC(O)C(O)C3O)C2OC2OC(C)C(O)C(O)C2O)OC(CO)C(O)C1O` (stereo not drawn), the pKd was 4.20 (LGALS4 C-terminal domain; binding; NMR).
`CC(=O)c1nn(-c2ccc(C)cc2)/c(=N/N=C(\C)c2ccc(NC(=O)c3ccccc3)cc2)s1` gave a pIC50 of 6.57 (Cyclin-dependent kinase 8, with cyclin C (CDK8, Homo sapiens, UniProt P49336); enzyme activity; inhibitor).
`COc1ccc2[nH]c(C(=O)Nc3nc(CC(=O)O)cs3)cc2c1` gave a pIC50 of 5.50 (CDK2; enzyme activity; inhibitor; ELISA).
`CC(C)Oc1ccc(S(=O)(=O)c2ccc(Oc3cc(OCC(N)=O)c(C(=O)C(Cl)Cl)cc3[N+](=O)[O-])cc2)cc1` gave a pIC50 of 4.76 ([Pyruvate dehydrogenase (acetyl-transferring)] kinase isozyme 4, mitochondrial (PDK4, Homo sapiens, UniProt Q16654); enzyme activity; inhibitor; ATP luminescence).
`CC(=O)Nc1c(N)nc(SCC(=O)N/N=C/c2ccc([N+](=O)[O-])cc2)[nH]c1=O` gave a pIC50 of 6.72 (CDK2 with cyclin A2; enzyme activity; inhibitor).
With `CC(C)C[C@H](NC(=O)[C@H](Cc1ccccc1)NC(=O)OCc1ccccc1)C(=O)C=O` the pIC50 was 5.36 (CTSB; enzyme activity; inhibitor).
`CC1OC(OC2C(OC3C(CO)OC(O)C(O)C3O)OC(CO)C(O)C2OC2OC(CO)C(O)C(O)C2O)C(O)C(O)C1O` (stereo not drawn) has a pKd of 3.77 (LGALS4 C-terminal domain; binding; NMR).
`CCOc1nc(-c2cccc(O)c2)cc(-c2cc3cc(OC)ccc3nc2N2CCOCC2)c1C#N` gave a pIC50 of 6.96 (PIM1; enzyme activity; inhibitor).
With `Nc1ccccc1NC(=O)c1ccc(CNc2ccc(NC3=C(Cl)C(=O)c4cccnc4C3=O)cc2)cc1` the pIC50 was 6.64 (M-phase inducer phosphatase 3 (Homo sapiens, UniProt P30307); enzyme activity; inhibitor).
`CCCOc1nc(-c2cccc(O)c2)cc(-c2cc3cc(OC)ccc3nc2N2CCOCC2)c1C#N` has a pIC50 of 7.02 (PIM1; enzyme activity; inhibitor).
The pKi of `COc1cc(N2CCC(N3CCN(C)CC3)CC2)ccc1Nc1ncc(Cl)c(Nc2ccccc2P(C)(C)=O)n1` is reported as 6.11 (Multidrug and toxin extrusion protein 1 (SLC47A1, Homo sapiens, UniProt Q96FL8); transporter uptake; inhibitor).
`CCOC(=O)[C@H]1O[C@@H]1C(=O)N[C@@H](CC(C)C)C(=O)NCCC(C)C` has a pIC50 of 7.92 (CTSB; enzyme activity; inhibitor).
For `Cc1ccc2oc(=O)cc(NCCO)c2c1`, the pIC50 was 2.74 (Alpha-1A adrenergic receptor (Adra1a, Rattus norvegicus, UniProt P43140); calcium signal; antagonist).
`C[C@H]1C[C@H]2[C@@H]3CCC4=CC(=O)C=C[C@]4(C)[C@@]3(Cl)[C@@H](O)C[C@]2(C)[C@@]1(O)C(=O)CO` has a pEC50 of 5.46 (ADGRG3 (Homo sapiens, UniProt Q86Y34); β-arrestin recruitment; agonist).
For `CC(=O)Nc1c(N)nc(SCC(=O)NN)[nH]c1=O`, the pIC50 was 6.76 (CDK2 with cyclin A2; enzyme activity; inhibitor).
